Assay outcomes (PubChem BioAssay)
Rows were chosen to be rich in hits. Some 2.7% of all compounds tested hit in one or more screens of this group.
Rev-erbA mod: modulates human Rev-erb alpha binding to DNA | P20393 | AID 1259318 | Rev-erbα–FITC-DNA binding, fluorescence polarization, 90 min | actives 0.79% (n = 370,000) | activity, % at 10 µM;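 active = activity above about 14%, limit read from the data; passing the limit was not always enough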;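 also: 0% = DMSO wells with 35 nM protein and 100% = DMSO wells with 750 nM protein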
PG9 binder: small molecules binding HIV-1 gp120 antibody PG9. inhibition, % at 6.7 µM. actives 0.43% (n = 360,000). AID 624416. TR-FRET gp120-PG9 antibody binding; in the data active = inhibition above about 8.5%
NR2E3 ag-1: human photoreceptor-specific nuclear receptor agonism; Q9Y5X4; CHO-S Gal4-NCOR/VP16-NR2E3 two-hybrid, luciferase; inhibition of corepressor binding, % at 3.98 µM; actives 0.35% (n = 360,000);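 active = inhibition above the mean of all tested compounds plus 3 SD, cut at about 70% in these data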;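 also: 0% = DMSO with NR2E3 transfected cells and 100% = cells lacking NR2E3 construct; higher means lower luciferase signal from less NR2E3 corepressor binding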
Target sequence (Q9Y5X4 whole entry, looked up, the tested form may be a part): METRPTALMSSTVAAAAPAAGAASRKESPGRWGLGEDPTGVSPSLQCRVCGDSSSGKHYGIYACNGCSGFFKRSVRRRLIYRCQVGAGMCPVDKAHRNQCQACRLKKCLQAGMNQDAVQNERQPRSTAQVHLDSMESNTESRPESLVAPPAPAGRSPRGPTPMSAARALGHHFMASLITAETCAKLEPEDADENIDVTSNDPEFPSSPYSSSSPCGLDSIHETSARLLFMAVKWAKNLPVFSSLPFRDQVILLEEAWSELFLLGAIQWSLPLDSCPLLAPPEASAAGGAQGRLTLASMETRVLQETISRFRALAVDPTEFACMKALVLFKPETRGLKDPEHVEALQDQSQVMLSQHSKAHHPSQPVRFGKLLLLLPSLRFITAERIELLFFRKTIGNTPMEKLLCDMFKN
MC4R antag cAMP: antagonists of human melanocortin 4 receptor (MC4R); actives 0.48% (n = 360,000); MC4R-expressing cells, MTII-stimulated cAMP, LANCE TR-FRET; P32245; inhibition, % at 6.5 µM;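 active = inhibition above its plate's cutoff, the mean of tested wells on that plate plus 3 SD, cut at about 29% in these data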;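 also: 0% = Melanotan II alone and 100% = Melanotan II plus saturating MCL0020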
Target sequence (P32245 whole entry, looked up): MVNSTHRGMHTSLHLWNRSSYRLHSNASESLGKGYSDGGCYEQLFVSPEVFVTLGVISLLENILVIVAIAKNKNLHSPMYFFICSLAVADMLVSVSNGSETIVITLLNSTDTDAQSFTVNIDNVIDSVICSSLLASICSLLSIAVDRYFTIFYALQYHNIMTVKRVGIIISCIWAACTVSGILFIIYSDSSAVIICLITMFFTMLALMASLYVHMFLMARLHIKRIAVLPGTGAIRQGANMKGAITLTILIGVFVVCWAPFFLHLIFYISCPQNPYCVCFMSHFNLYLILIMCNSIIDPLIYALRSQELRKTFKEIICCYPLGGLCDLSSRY
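Test system: U2OS cells stably expressing human melanocortin 4 receptor (MC4R); also added: Melanotan II challenge; compound: 6.5 µM single dose; timing: 30-min compound preincubation, 1-h Melanotan II challenge, 1-h detection, room temperature; signal: Eu-cAMP/anti-cAMP TR-FRET, emission 671 nm; repeats: one well per compound, no replicates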
MC4R ag barr: human MC4R agonism via beta-arrestin. actives 0.98% (n = 360,000). AID 540308. P32245. activation, % at 8.9 µM. U2OS MC4R beta-arrestin complementation, luminescence; percent of melanotan II response, DMSO zero;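 active = activation above a per-plate cutoff, the mean activation of sample wells on that plate plus 3 SD, cut at about 8% in these data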
NR2E3 ag-2: activates human photoreceptor nuclear receptor NR2E3 | AID 2300 | actives 0.12% (n = 320,000) | inhibition of corepressor binding, % at 4.78 µM | GST-NR2E3/biotin-RetCOR TR-FRET, 1536-well;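 active = percent inhibition above the cutoff of mean plus 3 SD of all tested compounds, set per screening campaign, cut at about 20% in these data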;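 also: 0% = DMSO wells and 100% = biotin wells as full block of FRET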
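System: GST-NR2E3 and biotin-RetCOR proteins; probe or stimulus: 7 nM biotin-RetCOR; doses: compound at 4.8 µM, single dose; schedule: Compound–protein incubation for 5 h at 4 °C; detection: time-resolved FRET; read-out: percent inhibition; controls: biotin wells as high control, 0.6% DMSO wells as low control; format: 1536-well plates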
Rev-erbA confirm: Rev-erb alpha (human) modulation, hit confirmation. activation, % at 25 µM. Rev-erb alpha FITC-DNA binding, fluorescence polarization, 90 min. shares compounds with Rev-erbA mod. actives 61% (n = 3,000);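 active = activation at or above a set limit, or at least 3 SD above the negative control mean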;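 also: 0% = 35 nM protein with DMSO and 100% = 750 nM protein high control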
RORg DNA counter: RORgamma DNA-binding activity, dose-response counter-screen. actives 8% (n = 910). shares compounds with Rev-erbA mod. purified RORgamma protein-FITC-DNA binding, fluorescence polarization. AID 1259320. IC50, µM;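 active = Compounds whose fitted half-maximal concentration for disrupting protein-DNA binding is below 10 micromolar; the record names Rev-erb in its text, so the target is in doubt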
Numbers without * were called inactive.

What do the screens show for `COc1ccccc1Oc1ccc2c(c1)C(=O)N(c1ccc(Br)c3cccnc13)C2=O`?
Rev-erbA mod: 38.7*; PG9 binder: 1.3; NR2E3 ag-1: 6.0; MC4R antag cAMP: 5.6; MC4R ag barr: -2.1; NR2E3 ag-2: 4.0; Rev-erbA confirm: 22.2*

How did Oc1ccccc1-c1nnc(-c2ccc(C(F)(F)F)cc2)o1 do in these assays?
Rev-erbA mod: 39.1*; PG9 binder: 1.2; NR2E3 ag-1: -37.4; MC4R antag cAMP: -2.0; MC4R ag barr: 7.0; NR2E3 ag-2: -3.1; Rev-erbA confirm: 22.8*

How did CC(OC(=O)C1CCCCC1)C(=O)Nc1ccc(S(N)(=O)=O)cc1 (centres undefined) do in these assays?
Rev-erbA mod: -0.5; PG9 binder: 2.1; NR2E3 ag-1: 15.6; MC4R antag cAMP: 18.1; MC4R ag barr: 2.1; NR2E3 ag-2: 4.2

Results for Cc1cccc(C(=O)N(Cc2ccc(C)o2)C2CCS(=O)(=O)C2)c1 (centres undefined) ?
Rev-erbA mod: 4.5; PG9 binder: 0.2; NR2E3 ag-1: -16.8; MC4R antag cAMP: 6.8; MC4R ag barr: -1.1; NR2E3 ag-2: -1.7

How did Cc1cc2cc(C#N)c(SCC(=O)Nc3nonc3C)nc2cc1C do in these assays?
Rev-erbA mod: 20.4*; PG9 binder: -0.9; NR2E3 ag-1: -6.3; MC4R antag cAMP: -11.3; MC4R ag barr: 0.5; NR2E3 ag-2: 5.5; Rev-erbA confirm: 33.3*; RORg DNA counter: inactive

How did C/C(=N\NC(=S)Nc1ccc(C)cc1)c1cccc(N)c1 do in these assays?
Rev-erbA mod: -4.0; PG9 binder: -2.1; NR2E3 ag-1: -12.4; MC4R antag cAMP: -1.2; MC4R ag barr: -0.4; NR2E3 ag-2: 2.1

How did CC(=O)N(CC(=O)O)c1ccccc1 do in these assays?
Rev-erbA mod: 1.6; PG9 binder: 0.1; NR2E3 ag-1: -4.6; MC4R antag cAMP: 6.5; MC4R ag barr: -2.6; NR2E3 ag-2: 5.1

Results for CN(C)c1ccc(N=Nc2ccccc2C(=O)OCC(=O)NCC2CCCCC2)cc1 ?
Rev-erbA mod: 28.6*; PG9 binder: -2.7; NR2E3 ag-1: -29.2; MC4R antag cAMP: 9.3; MC4R ag barr: -1.9; NR2E3 ag-2: 0.8; Rev-erbA confirm: 35.9*; RORg DNA counter: >40

How did COc1ccnc(N2CCN(c3cccc(C(F)(F)F)c3)CC2)c1C#N do in these assays?
Rev-erbA mod: 28.1*; PG9 binder: 0.6; NR2E3 ag-1: -18.0; MC4R antag cAMP: 2.2; MC4R ag barr: 1.9; NR2E3 ag-2: 1.4; Rev-erbA confirm: 5.8

Results for Cc1nc2cc(Cl)c([N+](=O)[O-])cc2s1 ?
Rev-erbA mod: -4.4; PG9 binder: 0.7; NR2E3 ag-1: -3.0; MC4R antag cAMP: -11.3; MC4R ag barr: 1.4; NR2E3 ag-2: 2.2

How did COc1ccc(Cn2c(C)c(C)c(C#N)c2NC(=O)Nc2ccccc2)cc1 do in these assays?
Rev-erbA mod: 5.3; PG9 binder: -1.1; NR2E3 ag-1: -31.7; MC4R antag cAMP: 13.4; MC4R ag barr: 0.7; NR2E3 ag-2: -5.2

What do the screens show for `COc1ccc(C=Cc2ccc3ccccc3n2)c(OC)c1`?
Rev-erbA mod: 20.1*; PG9 binder: -2.9; NR2E3 ag-1: -10.1; MC4R antag cAMP: -13.6; MC4R ag barr: -1.8; Rev-erbA confirm: 8.9

What do the screens show for `CN(C)c1cc(C(=O)N(C)c2ccccc2)ncn1`?
Rev-erbA mod: -3.9; PG9 binder: 0.2; NR2E3 ag-1: -8.5; MC4R antag cAMP: 1.8; MC4R ag barr: 0.0

Results for CCc1nc(SCC(=O)NCCc2ccccc2)c2oc3ccccc3c2n1 ?
Rev-erbA mod: 62.2*; PG9 binder: -2.6; NR2E3 ag-1: -23.2; MC4R antag cAMP: 2.8; MC4R ag barr: 0.5; NR2E3 ag-2: 3.5; Rev-erbA confirm: 69.4*; RORg DNA counter: >40

How did COc1ccc(C(=O)N2CCCC(CCC(=O)NCc3ccc(F)c(F)c3)C2)o1 (centres undefined) do in these assays?
Rev-erbA mod: 14.8*; PG9 binder: -3.9; NR2E3 ag-1: -24.7; MC4R antag cAMP: 10.4; MC4R ag barr: -0.9; NR2E3 ag-2: 3.1; Rev-erbA confirm: -1.7

Results for CC1CCN(Cc2cc(=O)oc3ccc(C(C)C)cc23)CC1 ?
Rev-erbA mod: 21.7*; PG9 binder: 1.4; NR2E3 ag-1: -12.2; MC4R antag cAMP: -1.4; MC4R ag barr: 1.8; NR2E3 ag-2: 1.4; Rev-erbA confirm: 32.6*; RORg DNA counter: >40

What do the screens show for `COc1ccc(-c2nnc3sc(-c4ccccn4)nn23)cc1`?
NR2E3 ag-2: -2.3

Results for Cc1ccc2nc(-c3ccc(F)cc3)c(Cc3ccccc3C(F)(F)F)n2c1 ?
Rev-erbA mod: 16.9*; PG9 binder: -0.4; NR2E3 ag-1: -81.8; Rev-erbA confirm: -0.7

Results for O=c1ccc(-c2ccc(S(=O)(=O)N3CCN(c4cccc(Cl)c4)CC3)o2)n[nH]1 ?
Rev-erbA mod: 75.6*; PG9 binder: 3.3; NR2E3 ag-1: -8.4; MC4R antag cAMP: 6.7; MC4R ag barr: -2.1; NR2E3 ag-2: -1.5; Rev-erbA confirm: 86.3*; RORg DNA counter: inactive

How did O=C(Nc1nnc(-c2ccccc2Cl)s1)c1ccccc1F do in these assays?
Rev-erbA mod: 26.9*; PG9 binder: -0.7; NR2E3 ag-1: -35.2; MC4R antag cAMP: 4.6; MC4R ag barr: -1.4; Rev-erbA confirm: 3.4

Results for CCc1nc2c(c(SC)nn2-c2ccccc2)c(N)c1C(=O)OC ?
Rev-erbA mod: 25.9*; PG9 binder: -1.7; NR2E3 ag-1: 3.2; MC4R antag cAMP: -15.6; MC4R ag barr: -1.0; NR2E3 ag-2: 0.9; Rev-erbA confirm: 7.2

Results for c1cnc(SCC2CCCCC2)c(-c2nc3ccccc3[nH]2)c1 ?
Rev-erbA mod: 31.7*; Rev-erbA confirm: 32.6*; RORg DNA counter: >40

How did CC(NC(=O)c1cccs1)C(c1cccs1)N1CCN(c2ccccc2)CC1 (centres undefined) do in these assays?
Rev-erbA mod: 0.3; PG9 binder: 0.2; NR2E3 ag-1: -8.5; MC4R antag cAMP: -1.1; MC4R ag barr: -0.6; NR2E3 ag-2: 1.4
